In ChEMBL document CHEMBL1144562, “Synthesis of a new class of 2-anilino substituted nicotinyl arylsulfonylhydrazides as potential anticancer and antibacterial agents” (2007):
Values after ≈ are worked out from the molar mass of the structure shown.

How the values were obtained:
[1] = system: HOP-92; test: Antitumor activity against HOP92 cells; type: functional; conditions: Homo sapiens, read-out: Log TGI (converted)
[2] = system: BT-549; test: Antitumor activity against BT549 cells; type: functional; conditions: Homo sapiens
[3] = system: SR; test: Antitumor activity against SR cells; type: functional; conditions: Homo sapiens
How it was run: (§1)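 Tested in the NCI 60-human-tumour-cell-line panel at five concentrations, in 10-fold dilutions from 10^-4 to 10^-8 M. Three parameters were taken from the dose-response data, each as log10 of the molar concentration: GI50 (50% net growth inhibition), TGI (total growth inhibition) and LC50 (50% net cell death).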

[4] = system: Bacillus subtilis; test: Antibacterial activity against Bacillus subtilis MTCC 441 after 18 hrs; type: functional; conditions: MTCC 441, 18 h
How it was run: (§2)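 Disc diffusion (Kirby–Bauer) on Mueller-Hinton agar inoculated with fresh bacteria at 1-5 × 10^4 cfu mL-1. Compounds were dissolved in DMF at a range of concentrations, and discs were placed in triplicate. Plates were incubated at 30 °C for 18 h. MIC was taken as the lowest concentration giving no visible bacterial growth on the plate.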

[5] = system: SW-620; test: Antitumor activity against SW620 cells; type: functional; conditions: Homo sapiens; how it was run: as §1
[6] = system: SF-295; test: Antitumor activity against SF295 cells; type: functional; conditions: Homo sapiens
[7] = system: T47D; test: Antitumor activity against T47D cells; type: functional; conditions: Homo sapiens; how it was run: as §1
[8] = system: HT-29; test: Antitumor activity against HT29 cells; type: functional; conditions: Homo sapiens
[9] = system: K562; test: Antitumor activity against K562 cells; type: functional; conditions: Homo sapiens
[10] = system: SNB-19; test: Antitumor activity against SNB19 cells; type: functional; conditions: Homo sapiens; how it was run: as §1
[11] = Antitumor activity against NCI-H322 cells; type: functional; conditions: Homo sapiens
[12] = system: NCI-H460; test: Antitumor activity against NCI-H460 cells; type: functional; conditions: Homo sapiens
[13] = system: MOLT-4; test: Antitumor activity against MOLT4 cells; type: functional; conditions: Homo sapiens
[14] = system: RXF 393; test: Antitumor activity against RXF393 cells; type: functional; conditions: Homo sapiens
[15] = Antitumor activity against HL60 (TB) cells; type: functional, HL-60(TB); conditions: Homo sapiens, HL-60
How it was run: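 NCI 60-cell-line in vitro screen (leukaemia subpanel). Compound tested at five 10-fold dilutions from 10^-4 to 10^-8 M. Dose-response parameters: GI50 (concentration giving 50% net growth inhibition), TGI (total growth inhibition) and LC50 (50% net cell death), each reported as log10 of molar concentration.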

[16] = system: Escherichia coli; test: Antibacterial activity against Escherichia coli MTCC 448 after 18 hrs; type: functional; conditions: MTCC 448, 18 h; how it was run: as §2
[17] = Antitumor activity against LOX IMV1 cells; type: functional; conditions: Homo sapiens
[18] = system: EKVX; test: Antitumor activity against EKVX cells; type: functional; conditions: Homo sapiens
[19] = system: CAKI-1; test: Antitumor activity against CAKI1 cells; type: functional; conditions: Homo sapiens
[20] = system: U-251; test: Antitumor activity against U251 cells; type: functional; conditions: Homo sapiens; how it was run: as §1
[21] = system: CCRF-CEM; test: Antitumor activity against CCRF-CEM cells; type: functional; conditions: Homo sapiens
[22] = read-out: Log LC50 (the source's name) (converted)

## O=C(NNS(=O)(=O)c1ccc(F)cc1)c1cccnc1Nc1ccc(Cl)cc1Cl
[1]
  TGI: 36.3 µM
[2]
  GI50: 36.3 µM
  LC50: > 100 µM
[2]; read-out: Log TGI (converted)
  TGI: 100 µM
[3]
  GI50: 22.9 µM
  LC50: > 100 µM
[3]; read-out: Log TGI (converted)
  TGI: 67.6 µM
[4]
  MIC: 9 µg/mL (≈ 19.8 µM)
[5]
  GI50: 28.8 µM
[5]; [22]
  CC50: > 100 µM
[5]; read-out: Log TGI (converted)
  TGI: > 100 µM
[6]
  GI50: 37.2 µM
[6]; [22]
  CC50: > 100 µM
[6]; read-out: Log TGI (converted)
  TGI: > 100 µM
[7]
  GI50: 18.6 µM
[7]; [22]
  CC50: > 100 µM
[7]; read-out: Log TGI (converted)
  TGI: > 97.7 µM
[8]
  GI50: 21.9 µM
  LC50: > 100 µM
[8]; read-out: Log TGI (converted)
  TGI: 57.5 µM
[9]
  GI50: 20 µM
  LC50: > 100 µM
[9]; read-out: Log TGI (converted)
  TGI: 83.2 µM
[10]
  GI50: 29.5 µM
[10]; [22]
  CC50: > 100 µM
[10]; read-out: Log TGI (converted)
  TGI: > 100 µM
[11]
  GI50: 30.9 µM
[11]; [22]
  CC50: > 100 µM
[11]; read-out: Log TGI (converted)
  TGI: > 100 µM
[12]
  GI50: 31.6 µM
  LC50: > 100 µM
[12]; read-out: Log TGI (converted)
  TGI: > 100 µM
[13]
  GI50: 22.9 µM
  LC50: > 100 µM
[13]; read-out: Log TGI (converted)
  TGI: > 100 µM
[14]
  GI50: 11.5 µM
  LC50: 66.1 µM
[14]; read-out: Log TGI (converted)
  TGI: 27.5 µM
[15]
  GI50: 25.1 µM
  LC50: > 100 µM
[15]; read-out: Log TGI (converted)
  TGI: 61.7 µM
[16]
  MIC: 15 µg/mL (≈ 32.9 µM)
[17]
  GI50: 32.4 µM
  LC50: > 100 µM
[17]; read-out: Log TGI (converted)
  TGI: > 100 µM
[18]
  GI50: 29.5 µM
  LC50: > 100 µM
[18]; read-out: Log TGI (converted)
  TGI: > 100 µM
[19]
  GI50: 30.9 µM
  LC50: > 100 µM
[19]; read-out: Log TGI (converted)
  TGI: > 100 µM
[20]
  GI50: 28.8 µM
  LC50: > 100 µM
[20]; read-out: Log TGI (converted)
  TGI: > 100 µM
[21]
  LC50: > 100 µM
[21]; read-out: Log TGI (converted)
  TGI: > 100 µM
[21]; read-out: pGI50 (converted)
  GI50: 20.9 µM
